Screens deposited in PubChem BioAssay by several laboratories.
Compounds with a hit are over-represented: about 3.6% of the library has one in this group of screens.
AHR act – human AHR activation; P35869; AHR-responsive luciferase reporter cells, luminescence; activation, % at 5 µM; hit rate 2.5% among 320,000; AID 2796; in the data active = activation above about 47%;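 note: 0% = vehicle wells and 100% = reference agonist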
STAT3 act – increases IL-6 driven STAT3 reporter signal; activation (% of control), % at 5.6 µM; U3A cells, IL-6 STAT3-luciferase reporter, luminescence; 100% = signal with IL-6 EC80 alone; hit rate 0.91% among 190,000;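 active = activation above the screen-wide mean of compound activation plus 3 SD, cut at about 130% in these data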;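 note: 0% = background luminescence of wells with medium and substrate only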
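Test system: human U3A cells carrying STAT3-luciferase construct; control set: IL-6-only wells as 100% reference; timing: compound pre-incubation 1 h before IL-6, then 6 h stimulation at 37 °C; also added: IL-6 stimulus at 33 ng/mL final; evaluation: % activation versus median of IL-6-stimulated wells; detection: reporter luminescence signal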
PolyA inhibitor – yeast polyadenylation inhibition. S. cerevisiae SKY197-pL101 polyadenylation reporter, beta-gal luminescence; efflux-impaired pdr1/pdr3 knockout yeast; score 100 = 6 SD above DMSO. AID 1875. hit rate 0.02% among 300,000. activity score, % at 12 µM;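 active = lowest replicate activity score at least 50, where 100 means six control SD above control mean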;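 note: yeast exposed to compound for 9 h at 30 °C; higher score means more reporter readthrough which indicates perturbed polyadenylation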
HSF1 inhib – HSF1 inhibition. NIH3T3-HGL HSE-luciferase, MG132-induced, luminescence 8 h; stronger effect = lower value. activity change, negative = inhibition, % at 7.5 µM (by protocol). hit rate 0.77% among 300,000;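 active = more than half of replicate wells show activity change below -50%, luminescence cut by over half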;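 note: luciferase reports HSF-1 transcriptional activity via heat shock element; 0% = median of DMSO wells and -100% = zero luminescence signal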
Hsp70 act – switches on Hsp70 transcription | HeLa Hsp70 promoter luciferase reporter, luminescence; scaled: vehicle 0, proteasome-inhibitor control 100% | activation, % at 10 µM | hit rate 0.04% among 200,000;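 active = activation above the mean across all tested compounds plus 3 SD, cutoff set per campaign, cut at about 5.5% in these data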;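 note: 100% = MG132 at 30 µM as the positive control and 0% = DMSO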
PERK inh – human PERK inhibition, primary cell-based screen. inhibition, % at 5.6 µM. Q9NZJ5. hit rate 0.17% among 220,000. CHO PERK-DD fusion, SEAP luminescence translation reporter;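 active = inhibition above the mean inhibition of all tested compounds plus 3 SD, set separately per screening campaign, cut at about 2.9% in these data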;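 note: PERK kinase domain activated by AP20187 dimerizer at 100 nM; 0% = DMSO with dimerizer and 100% = rapamycin at 8.4 µM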
An asterisk follows results filed as active; · = not tested or not shown.

SMILES	AHR act	STAT3 act	PolyA inhibitor	HSF1 inhib	Hsp70 act	PERK inh
Cc1c(C(=O)c2no[n+]([O-])c2C(=O)c2cnn(C)c2C)cnn1C	4	101	-8	-94*	0	-1
COCCCN(Cc1ccco1)C(=O)Cn1ncc2c([nH]c3ccccc32)c1=O	1	·	-5	5	·	·
Oc1c(CN2CCOCC2)cc(COCc2ccccc2)c2cccnc12	0	96	-44	-78*	0	0
COc1ccc(C2=CC(=O)C=CC2=O)cc1	·	·	-35	32	·	1
Cc1ccc2[nH]c3c(c2c1)CCN(C)C3	8	·	-25	-71*	·	·
CN(Cc1ccccc1)C(=O)c1cc2cc(F)ccc2[nH]1	62*	·	19	5	·	·
Cc1cccc(CN2CCN(Cc3cccc(-n4cccn4)c3)CC2CCO)n1 (configuration not stated)	1	103	-6	-5	0	0
CCOc1cc(C(=O)NCc2ccccc2)ccc1OCC(=O)N1CCOCC1	1	100	2	-77*	1	0
O=C(CCc1nnc2ccc(NCc3ccco3)nn12)Nc1ccc(F)cc1F	4	·	-8	0	·	·
O=C(/C=C/Nc1ccccc1Br)c1ccccn1	9	10	0	-61*	-1	1
NC1=NC(=O)/C(=C\c2ccco2)S1	0	·	22	-12	·	0
Nc1ccccc1SCc1c(Cl)cccc1Cl	50*	·	-12	1	·	1
COc1cc(/C=C/C(=O)N2CCCc3ccccc32)cc(OC)c1OC	55*	99	0	-2	0	-1
COc1ccccc1NC(=O)N1CCN(C(=O)Nc2ccccc2OC)CC1	-2	·	16	2	·	0
Cn1c(NCc2cccs2)nc2ccccc21	49*	123	-14	3	0	0
C(=C\c1ccccc1)/C=N/Nc1nc2ccccc2[nH]1	65*	108	18	11	0	0
O=c1cc(/C=C/c2ccccc2)oc2ccccc12	60*	117	-4	26	0	0
COc1ccc(/C=C2\SC(=S)N(CC(=O)NC3CCS(=O)(=O)C3)C2=O)cc1 (configuration not stated)	2	·	1	10	·	·
Cc1ccc(-n2c(SCC(=O)NCC3CCCO3)nc3n[nH]c(C)c3c2=N)cc1Cl (configuration not stated)	59*	66	-12	-1	0	-2
Cc1ccc(C(=O)O/N=C(\N)c2ccccc2)c(Cl)c1	-3	·	-10	-81*	·	1
O=C(COc1cccc(C(F)(F)F)c1)NCC(c1cccs1)N1CCOCC1 (configuration not stated)	2	·	·	·	·	·
S=C(Nc1ccc(Br)cc1Cl)NN1CCOCC1	8	99	-6	1	0	0
Cc1[nH]c2ccccc2c1N=Nc1ccccc1F	51*	108	-36	6	2	1
COc1ccc(NC(=O)c2ccc3c(c2)N(C)CCS3)cc1	72*	·	-13	22	·	·
Cc1noc(C)c1COc1ccc(C(=O)Nc2nnc(CC(C)C)s2)cc1	-1	·	·	·	·	·
SMILES	AHR act	STAT3 act	PolyA inhibitor	HSF1 inhib	Hsp70 act	PERK inh
CCn1ncc(/C=N/NC(=O)c2cc(Cl)ccc2OC)c1C	76*	97	19	-5	0	0
O=C(CSc1nnc2c(Cl)cc(C(F)(F)F)cn12)N(Cc1ccccc1)Cc1ccccc1	0	109	11	57	0	-1
Cc1cc(C)c2cc(CN(CCN(C)C)C(=O)Nc3ccccc3Cl)c(=O)[nH]c2c1	6	95	2	-50*	0	-1
COc1ccc(C(=O)C[n+]2cccc3cc(OC)ccc32)cc1	0	·	-9	3	·	·
Cc1ccn2c(NC3CCCC3)c(-c3ccccn3)nc2c1	77*	89	-5	1	0	-1
S=c1[nH]nc(-c2ccncc2)n1Cc1ccco1	1	103	-8	-69*	0	1
CCn1nc(NC(=O)c2ccncc2)c2cc3cc(C)ccc3nc21	62*	95	0	-8	0	0
COc1ccc(-c2cnc3c(-c4ccc(F)cc4)cnn3c2N)cc1	6	·	8	12	·	·
CCN(CC)C(=O)CN1C(=O)/C(=C/c2ccccc2)SC1=S	0	·	-11	-57*	·	0
O=C(c1cc(Br)c[nH]1)N1CCCCC1	1	·	12	1	·	·
Cc1ccc(NC(=O)C2CCCN(C(=O)NCc3ccccc3)C2)c(C)c1 (configuration not stated)	-1	·	7	-2	·	·
O=C(Nc1ccc(OC(F)(F)F)cc1)C1CCCN(S(=O)(=O)c2cnc[nH]2)C1 (configuration not stated)	5	·	0	12	·	·
CCC1C/C(=C\c2cccnc2)C(=O)/C(=C/c2cccnc2)C1 (configuration not stated)	·	72	·	·	25*	-1
O=C(NC(=S)Nc1nc2c(s1)CSc1ccccc1-2)c1ccccc1	69*	167*	-14	1	0	0
N#Cc1ccccc1OCC(=O)N(C1CCCCC1)C1CCS(=O)(=O)C1 (configuration not stated)	5	·	2	5	·	·
COC(=O)CN1C(=O)Nc2ccc(C)cc2C1c1ccccc1 (configuration not stated)	1	101	-9	-70*	0	0
O=c1[nH]cnc2onc(-c3ccc(F)cc3)c12	1	·	3	16	·	·
Cc1ccc(C(=O)N2CCSC2=S)cc1	4	102	9	-1	0	1
Cc1ccc(C(=O)Nc2ccc3c(c2)nc(CCNC(=O)c2ccco2)n3C)cc1	5	·	13	27	·	·
O=C(N/N=C/c1c[nH]c2ccccc12)c1ccccc1	17	·	2	7	·	·
COc1ccccc1CNC(=O)C(C)NS(=O)(=O)c1ccc(Br)cc1 (configuration not stated)	3	99	-12	-73*	0	0
CC(=N/O)/C(C)=N\NC(=O)c1ccccn1	5	112	-9	-66*	0	0
O=C(O)c1cccc(-n2cccc2/C=C/[N+](=O)[O-])c1	3	·	6	-3	·	3.2*
COc1cc2[nH]c(C(=O)N(C)Cc3ccccc3)cc2c(OC)c1OC	7	·	25	1	·	·
Cc1nc(N)sc1C(=O)N/N=C/c1ccccc1[N+](=O)[O-]	58*	101	6	31	0	1
Cc1cc(C)n2nc(-c3ccccc3)cc2n1	24	119	-7	26	1	1
Cc1cccc2c1-c1sc(C(=O)Nc3cccnc3)cc1CO2	15	·	-14	6	·	·
COc1ccc(Br)cc1CN(C)C(=O)c1cnc(C)cn1	-1	·	4	-5	·	·
Cc1cc(NCCCn2ccnc2)n2nc(C)c(-c3ccc(Cl)cc3)c2n1	48*	107	-6	-5	0	-2
COc1cc(NC(=O)c2ccno2)cc(C(=O)Nc2cccc(C(F)(F)F)c2)c1	64*	·	1	-1	·	·
